Measurements: article PMC6626631 (Biochemical and biophysical research communications, 2018)
pIC50: −log10 of the molar value. “Also recorded” adds a separate entry of the source.

Tests used:
Type in all cases: biochemical
[1] = molecular target: Human DRP1 (1—699) (Homo sapiens, UniProt O00429); test: Liposome-dependent malachite green GTPase activity assay, DRP1
Method in brief: (§1)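 Ni-NTA-purified E. coli enzyme (tag removed for dynamin-1, OPA1), 0.6 μM, preincubated 20 min RT with 80:20 soybean polar lipid:cardiolipin liposomes (0.1 mg/mL) and compound or DMSO; started by 1 mM GTP at 37 °C in 10 mM Hepes pH 7.0, 100 mM KCl, 4 mM MgCl2, 1% DMSO. EDTA stop, malachite green, A650 to phosphate rate; IC50 4-parameter fit.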

[2] = molecular target: T1, dynamin-1 (1—752) (Homo sapiens, UniProt Q05193); test: Liposome-dependent malachite green GTPase activity assay, dynamin-1; details: read-out: Potency of inhibition, dynamin-1; data not shown
T1 sequence (Q05193 1-752): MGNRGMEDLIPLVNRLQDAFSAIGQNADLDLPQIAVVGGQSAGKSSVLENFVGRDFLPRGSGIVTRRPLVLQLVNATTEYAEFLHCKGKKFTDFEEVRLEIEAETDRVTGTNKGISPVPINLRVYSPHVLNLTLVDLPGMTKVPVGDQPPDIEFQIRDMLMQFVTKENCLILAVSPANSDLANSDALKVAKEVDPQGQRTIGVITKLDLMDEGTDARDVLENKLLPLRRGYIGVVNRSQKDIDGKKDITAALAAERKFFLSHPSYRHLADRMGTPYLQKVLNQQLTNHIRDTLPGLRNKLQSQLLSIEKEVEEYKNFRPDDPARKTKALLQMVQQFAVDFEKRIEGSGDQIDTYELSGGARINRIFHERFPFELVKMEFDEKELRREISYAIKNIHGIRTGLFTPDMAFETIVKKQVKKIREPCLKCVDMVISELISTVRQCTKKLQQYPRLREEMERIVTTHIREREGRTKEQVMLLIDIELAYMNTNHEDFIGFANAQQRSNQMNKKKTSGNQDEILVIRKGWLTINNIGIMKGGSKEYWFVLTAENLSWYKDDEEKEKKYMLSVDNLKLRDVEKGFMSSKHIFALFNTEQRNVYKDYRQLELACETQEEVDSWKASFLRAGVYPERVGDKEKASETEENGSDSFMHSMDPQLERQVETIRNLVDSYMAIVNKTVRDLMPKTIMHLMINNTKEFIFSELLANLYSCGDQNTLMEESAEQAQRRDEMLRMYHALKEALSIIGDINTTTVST
Method in brief: as §1

[3] = molecular target: T2, OPA1 (195—960) (Homo sapiens, UniProt O60313); test: Liposome-dependent malachite green GTPase activity assay, OPA1; details: read-out: Potency of inhibition, OPA1; data not shown
T2 sequence (O60313 195-960): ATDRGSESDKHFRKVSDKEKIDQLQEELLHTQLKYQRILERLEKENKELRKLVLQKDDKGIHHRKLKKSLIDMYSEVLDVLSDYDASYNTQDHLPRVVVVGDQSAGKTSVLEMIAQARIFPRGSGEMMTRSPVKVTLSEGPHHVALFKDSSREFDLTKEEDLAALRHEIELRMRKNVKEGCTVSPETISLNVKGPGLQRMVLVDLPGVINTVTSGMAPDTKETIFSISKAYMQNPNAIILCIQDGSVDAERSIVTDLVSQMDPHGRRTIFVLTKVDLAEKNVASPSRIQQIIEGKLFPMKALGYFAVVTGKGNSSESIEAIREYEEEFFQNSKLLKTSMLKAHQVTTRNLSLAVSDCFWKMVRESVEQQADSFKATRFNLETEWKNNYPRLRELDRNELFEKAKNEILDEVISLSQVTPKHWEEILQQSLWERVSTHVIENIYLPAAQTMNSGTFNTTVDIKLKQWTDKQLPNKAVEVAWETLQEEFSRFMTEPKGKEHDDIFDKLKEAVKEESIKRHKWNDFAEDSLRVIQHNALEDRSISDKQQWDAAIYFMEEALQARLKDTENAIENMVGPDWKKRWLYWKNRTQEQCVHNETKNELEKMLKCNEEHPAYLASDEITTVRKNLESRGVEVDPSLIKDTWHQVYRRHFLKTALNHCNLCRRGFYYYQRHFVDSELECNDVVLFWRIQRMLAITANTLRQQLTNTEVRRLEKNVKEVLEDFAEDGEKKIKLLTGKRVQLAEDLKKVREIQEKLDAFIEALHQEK
Method in brief: as §1

[4] = molecular target: DRP1 (Homo sapiens, UniProt O00429); test: Malachite green GTPase activity assay in the absence of liposomes, DRP1; details: dose response in presence vs absence of liposomes
Chain of DRP1 (O00429 1-699 isoform O00429-4): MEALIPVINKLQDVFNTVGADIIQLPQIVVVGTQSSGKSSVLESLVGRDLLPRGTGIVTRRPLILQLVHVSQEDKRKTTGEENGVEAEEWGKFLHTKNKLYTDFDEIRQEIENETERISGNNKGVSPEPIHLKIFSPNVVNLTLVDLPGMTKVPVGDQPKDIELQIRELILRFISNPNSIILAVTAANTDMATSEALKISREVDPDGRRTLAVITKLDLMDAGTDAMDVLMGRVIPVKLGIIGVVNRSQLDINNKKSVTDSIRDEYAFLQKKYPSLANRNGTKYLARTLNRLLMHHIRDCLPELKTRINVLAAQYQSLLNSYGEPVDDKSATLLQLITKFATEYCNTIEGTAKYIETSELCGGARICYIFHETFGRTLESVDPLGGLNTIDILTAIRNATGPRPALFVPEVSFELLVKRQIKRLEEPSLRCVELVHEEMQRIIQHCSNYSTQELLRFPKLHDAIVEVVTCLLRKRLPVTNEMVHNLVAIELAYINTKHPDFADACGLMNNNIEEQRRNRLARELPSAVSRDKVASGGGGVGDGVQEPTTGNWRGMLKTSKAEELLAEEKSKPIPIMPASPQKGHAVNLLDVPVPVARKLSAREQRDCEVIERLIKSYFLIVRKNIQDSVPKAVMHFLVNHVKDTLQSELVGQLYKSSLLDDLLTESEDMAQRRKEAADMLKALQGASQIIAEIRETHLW

Chain of Human DRP1 (1—699) (O00429 1-699 isoform O00429-4): as above

Row | SMILES | Inhibition of DRP1 GTPase activity (in words) ([1]; presence of liposomes, up to 100 μM compound concentration) | pIC50 ([1]; read-out: Potency of inhibition, DRP1, data not shown) | pIC50 [2] | pIC50 [3] | Potency/activity in the absence of liposomes [4]
1 | COc1cc(-n2c(=S)[nH]c3ccccc3c2=O)c(Cl)cc1Cl [mdivi-1] | did not inhibit oligomeric DRP1 GTPase activity; also recorded: do not inhibit DRP1 up to 100 μM |  |  |  | 
2 | Nc1nc2c(ncn2[C@@H]2O[C@H](COP(=O)(O)OP(=O)(O)OP(O)(O)=S)[C@@H](O)[C@H]2O)c(=O)[nH]1 [GTPγS] |  | 3.30 to 3.52 | 3.30 to 3.52 | 3.30 to 3.52 | unaffected by liposomes
